# Laboratory results: ChEMBL document CHEMBL1932938, “From COX-2 inhibitor nimesulide to potent anti-cancer agent: synthesis, in vitro, in vivo and pharmacokinetic evaluation” (Eur J Med Chem, 2012)
# Experiments:
# [1] = system: SF-295; assay: Growth inhibition of human SF295 cells after 48 hrs by SRB assay; type: functional
# [2] = system: SK-BR-3; assay: Cell cycle arrest in human SK-BR-3 cells assessed as accumulation at G1 phase at 5 uM after 3 hrs using propidium iodide staining by FACS analysis; type: functional
# How it was run: (§1)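 SKBR-3 cells in RPMI1640 with 10% heat-inactivated FBS at 37 °C and 5% CO₂ were treated for the stated times. Cells were fixed overnight in 70% EtOH at −20 °C, then stained with propidium iodide buffer (38 mM sodium citrate pH 7.5, 69 µM PI, 120 µg/mL RNase A) for 15 min at room temperature in the dark. Up to 1×10⁴ gated cells were analyzed by flow cytometry, giving percent distribution per phase.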
# [3] = system: TK-10; assay: Growth inhibition of human TK10 cells after 48 hrs by SRB assay; type: functional
# [4] = system: SK-BR-3; assay: Cell cycle arrest in human SK-BR-3 cells assessed as accumulation at Sub-G1 phase at 0.10 uM after 24 hrs using propidium iodide staining by FACS analysis; type: functional
# [5] = system: IGROV-1; assay: Growth inhibition of human IGROV1 cells after 48 hrs by SRB assay; type: functional
# [6] = system: SK-BR-3; assay: Cell cycle arrest in human SK-BR-3 cells assessed as accumulation at G1 phase at 0.25 uM after 12 hrs using propidium iodide staining by FACS analysis; type: functional; how it was run: as §1
# [7] = system: SK-BR-3; assay: Cell cycle arrest in human SK-BR-3 cells assessed as accumulation at S phase at 0.10 uM after 3 hrs using propidium iodide staining by FACS analysis; type: functional; how it was run: as §1
# [8] = system: UO-31; assay: Growth inhibition of human UO31 cells after 48 hrs by SRB assay; type: functional
# [9] = system: OVCAR-8; assay: Growth inhibition of human OVCAR8 cells after 48 hrs by SRB assay; type: functional
# [10] = system: SK-BR-3; assay: Cell cycle arrest in human SK-BR-3 cells assessed as accumulation at G1 phase at 0.25 uM after 6 hrs using propidium iodide staining by FACS analysis; type: functional; how it was run: as §1
# [11] = Apparent oral clearance in Sprague-Dawley rat at 20 mg/kg, ip; type: ADME, organism-based; design: dose 20 mg/kg; conditions: in vivo
# How it was run: (§2)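 Male Sprague–Dawley rats (300–350 g), n=3, fasted overnight with water available, given a single 20 mg/kg i.p. dose in PBS with 0.1% Tween80 and 20% DMSO. Blood drawn into heparinized tubes at 0, 0.25, 0.5, 1, 2, 4, 8 and 24 h. Plasma measured by LC-MS/MS against an internal standard. Parameters from non-compartmental analysis.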
# [12] = Apparent volume of distribution during terminal phase in Sprague-Dawley rat at 20 mg/kg, ip; type: ADME, organism-based; design: dose 20 mg/kg, route intraperitoneal; conditions: in vivo, read-out: Vz/F; how it was run: as §2
# [13] = (§3) Growth inhibition of human Hs 578T cells after 48 hrs by SRB assay; type: functional
# [14] = system: Hs-578T; assay: as §3; type: functional
# [15] = system: SK-BR-3; assay: Cell cycle arrest in human SK-BR-3 cells assessed as accumulation at G1 phase at 0.10 uM after 12 hrs using propidium iodide staining by FACS analysis; type: functional; how it was run: as §1
# [16] = system: SK-MEL-28; assay: Growth inhibition of human SK-MEL-28 cells after 48 hrs by SRB assay; type: functional
# [17] = system: SK-BR-3; assay: Cell cycle arrest in human SK-BR-3 cells assessed as accumulation at G2/M phase at 0.50 uM after 3 hrs using propidium iodide staining by FACS analysis; type: functional; how it was run: as §1
# [18] = system: SK-BR-3; assay: Cell cycle arrest in human SK-BR-3 cells assessed as accumulation at G2/M phase at 0.50 uM after 18 hrs using propidium iodide staining by FACS analysis; type: functional; how it was run: as §1
# [19] = system: HL-60(TB); assay: Growth inhibition of human HL-60(TB) cells after 48 hrs by SRB assay; type: functional
# How it was run: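 Tested in the 60-cell-line panel of the NCI Developmental Therapeutics Program with 48 h drug exposure. The read-out is cellular protein.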
# [20] = system: SK-BR-3; assay: Cell cycle arrest in human SK-BR-3 cells assessed as accumulation at S phase at 0.50 uM after 24 hrs using propidium iodide staining by FACS analysis; type: functional
# [21] = Terminal half life in Sprague-Dawley rat at 20 mg/kg, ip; type: ADME, organism-based; design: dose 20 mg/kg, route intraperitoneal; conditions: in vivo, read-out: beta t1/2 (converted)
# How it was run: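 Male Sprague–Dawley rats (300–350 g, n=3), fasted overnight with water allowed. Single 20 mg/kg i.p. dose in PBS with 0.1% Tween80 and 20% DMSO. Blood taken from saphenous and femoral veins into heparinized tubes at 0, 0.25, 0.5, 1, 2, 4, 8 and 24 h. Plasma quantified by LC-MS/MS (MRM, 483.3→404.3) after tert-butyl methyl ether/hexane extraction. Parameters derived non-compartmentally.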
# [22] = system: SK-BR-3; assay: Cell cycle arrest in human SK-BR-3 cells assessed as accumulation at S phase at 0.50 uM after 18 hrs using propidium iodide staining by FACS analysis; type: functional
# [23] = system: HCC 2998; assay: Growth inhibition of human HCC2998 cells after 48 hrs by SRB assay; type: functional
# [24] = system: SK-BR-3; assay: Cell cycle arrest in human SK-BR-3 cells assessed as accumulation at Sub-G1 phase at 0.10 uM after 12 hrs using propidium iodide staining by FACS analysis; type: functional
# [25] = system: SW-620; assay: Growth inhibition of human SW620 cells after 48 hrs by SRB assay; type: functional
# [26] = system: SNB-75; assay: Growth inhibition of human SNB75 cells after 48 hrs by SRB assay; type: functional
# [27] = system: SK-BR-3; assay: Cell cycle arrest in human SK-BR-3 cells assessed as accumulation at G2/M phase at 0.25 uM after 6 hrs using propidium iodide staining by FACS analysis; type: functional; how it was run: as §1
# [28] = system: UACC-62; assay: Growth inhibition of human UACC62 cells after 48 hrs by SRB assay; type: functional
# [29] = system: SK-OV-3; assay: Growth inhibition of human SKOV3 cells after 48 hrs by SRB assay; type: functional
# [30] = system: SK-BR-3; assay: Cell cycle arrest in human SK-BR-3 cells assessed as accumulation at G1 phase at 0.10 uM after 24 hrs using propidium iodide staining by FACS analysis; type: functional; how it was run: as §1
smiles,measurement,setting,value
Cc1ccc(C)c(COc2cc(NC(=O)c3ccc4c(c3)OCO4)ccc2N(C)S(C)(=O)=O)c1,growth inhibition (GI),[1],Dose-dependent effect
same,GI50,"[1]; SF-295, 48 h",98.3 nM
same,TGI,"[1]; SF-295, 48 h",626 nM
same,CC50,"[1]; SF-295, 48 h, read-out: LC50 (the source's name)",> 100000 nM
same,Activity,[2],69.09%
same,growth inhibition (GI),[3],Dose-dependent effect
same,GI50,"[3]; TK-10, 48 h",354 nM
same,TGI,"[3]; TK-10, 48 h",> 100000 nM
same,CC50,"[3]; TK-10, 48 h, read-out: LC50 (the source's name)",> 100000 nM
same,Activity,[4],11.78%
same,growth inhibition (GI),[5],Dose-dependent effect
same,GI50,"[5]; IGROV-1, 48 h",237 nM
same,TGI,"[5]; IGROV-1, 48 h",> 100000 nM
same,CC50,"[5]; IGROV-1, 48 h, read-out: LC50 (the source's name)",> 100000 nM
same,Activity,[6],73.62%
same,Activity,[7],17.2%
same,growth inhibition (GI),[8],Dose-dependent effect
same,GI50,"[8]; UO-31, 48 h",395 nM
same,TGI,"[8]; UO-31, 48 h",> 100000 nM
same,growth inhibition (GI),[9],Dose-dependent effect
same,GI50,"[9]; OVCAR-8, 48 h",265 nM
same,TGI,"[9]; OVCAR-8, 48 h",> 100000 nM
same,CC50,"[9]; OVCAR-8, 48 h, read-out: LC50 (the source's name)",> 100000 nM
same,Activity,[10],72.21%
same,CL/F,[11],8 mL/min
same,Vd/F,[12],2.16 L/kg
same,GI50,[13],87 nM
same,CC50,[13]; read-out: LC50 (the source's name),> 100000 nM
same,growth inhibition (GI),[14],Dose-dependent effect
same,Activity,[15],73.14%
same,growth inhibition (GI),[16],Dose-dependent effect
same,GI50,"[16]; SK-MEL-28, 48 h",692 nM
same,TGI,"[16]; SK-MEL-28, 48 h",> 100000 nM
same,CC50,"[16]; SK-MEL-28, 48 h, read-out: LC50 (the source's name)",> 100000 nM
same,Activity,[17],11.54%
same,Activity,[18],22.27%
same,growth inhibition (GI),[19],Dose-dependent effect
same,GI50,"[19]; HL-60, 48 h",26.9 nM
same,TGI,"[19]; HL-60, 48 h",96.7 nM
same,CC50,"[19]; HL-60, 48 h, read-out: LC50 (the source's name)",> 100000 nM
same,Activity,[20],11.21%
same,half-life,[21],3.12 h
same,Activity,[22],7.28%
same,growth inhibition (GI),[23],Dose-dependent effect
same,TGI,"[23]; HCC 2998, 48 h",392 nM
same,CC50,"[23]; HCC 2998, 48 h, read-out: LC50 (the source's name)",2970 nM
same,Activity,[24],5.27%
same,growth inhibition (GI),[25],Dose-dependent effect
same,GI50,"[25]; SW-620, 48 h",112 nM
same,TGI,"[25]; SW-620, 48 h",> 100000 nM
same,CC50,"[25]; SW-620, 48 h, read-out: LC50 (the source's name)",> 100000 nM
same,growth inhibition (GI),[26],Dose-dependent effect
same,GI50,"[26]; SNB-75, 48 h",266 nM
same,CC50,"[26]; SNB-75, 48 h, read-out: LC50 (the source's name)",> 100000 nM
same,Activity,[27],9.32%
same,growth inhibition (GI),[28],Dose-dependent effect
same,GI50,"[28]; UACC-62, 48 h",414 nM
same,TGI,"[28]; UACC-62, 48 h",> 100000 nM
same,CC50,"[28]; UACC-62, 48 h, read-out: LC50 (the source's name)",> 100000 nM
same,growth inhibition (GI),[29],Dose-dependent effect
same,GI50,"[29]; SK-OV-3, 48 h",285 nM
same,TGI,"[29]; SK-OV-3, 48 h",> 100000 nM
same,CC50,"[29]; SK-OV-3, 48 h, read-out: LC50 (the source's name)",> 100000 nM
same,Activity,[30],67.9%
